Bioassay records: PubChem BioAssay, several laboratories
The entries come from a sample that favours hits as a whole.
MDM2 E3 inh: inhibitors of human Mdm2 E3 ubiquitin ligase | Q00987 | cell-based MDM2 ubiquitination luciferase reporter, 2 h; 0 = plate control, 100 = twice control, blank-subtracted | signal enhancement, % at 5 µM | hit rate 0.11% among 210,000 | AID 1230;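 active = signal enhancement of 30% or more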;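 also: luminescence tracks abundance of the self-degrading MDM2-luciferase fusion protein; higher signal means inhibition of MDM2 E3 ligase activity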
Target sequence (Q00987 whole entry, looked up, the tested form may be a part): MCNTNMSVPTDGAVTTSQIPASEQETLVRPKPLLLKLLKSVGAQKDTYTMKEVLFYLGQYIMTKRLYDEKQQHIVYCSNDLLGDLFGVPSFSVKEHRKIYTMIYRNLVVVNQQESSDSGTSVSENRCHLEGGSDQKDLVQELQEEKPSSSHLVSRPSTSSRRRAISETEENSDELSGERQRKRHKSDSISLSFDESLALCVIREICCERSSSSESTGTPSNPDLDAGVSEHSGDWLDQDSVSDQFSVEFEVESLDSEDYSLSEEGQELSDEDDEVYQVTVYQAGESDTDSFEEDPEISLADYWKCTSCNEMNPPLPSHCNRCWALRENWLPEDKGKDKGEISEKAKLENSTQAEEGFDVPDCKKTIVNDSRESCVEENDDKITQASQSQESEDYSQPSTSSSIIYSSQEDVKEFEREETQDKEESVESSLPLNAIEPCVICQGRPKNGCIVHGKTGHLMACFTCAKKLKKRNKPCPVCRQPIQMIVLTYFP
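Test system: stable mammalian line carrying autodegrading MDM2–luciferase fusion reporter; quantity: 2000 cells in each well; times: 4 h cell settling then 2 h compound exposure, 37 °C; detection: luminescence with SteadyLite reagent, 15 min at room temperature; evaluation: percent signal gain over controls, blank-subtracted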
Lmaj promast: Leishmania major promastigote growth inhibition; inhibition, % at 10 µM; AID 1063; Leishmania major promastigotes, resazurin fluorescence viability; hit rate 9% among 200,000; in the data active = inhibition above about 50%;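 also: promastigotes grown with compound for 44 hours at 28 °C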
S1P4 agonist: activates the human S1P4 receptor | O95977 | S1P4-expressing cell line, agonist reporter assay | activation, % at 4.98 µM | hit rate 0.35% among 220,000; in the data active = activation above about 11%
S1P3 antagonist: antagonists of human S1P3 receptor. hit rate 0.27% among 170,000. inhibition, % at 4.98 µM. CHO S1P3 NFAT-BLA reporter, FRET fluorescence, antagonist mode;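 active = inhibition above the plate cutoff, the mean inhibition of test wells on that plate plus 3 SD, cut at about 28% in these data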;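 also: cells challenged with S1P at its EC80 of 0.8 µM; blue over green emission ratio from cleaved BLA substrate after 4 h stimulation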
S1P4 antag: human S1P4 receptor antagonism | hit rate 0.26% among 220,000 | AID 1510 | S1P4-expressing cells, antagonist mode, reporter read-out | inhibition, % at 4.98 µM; in the data active = inhibition above about 29%
Hits are given with their value; - = inactive; . = no result shown.

SMILES | MDM2 E3 inh | Lmaj promast | S1P4 agonist | S1P3 antagonist | S1P4 antag
CSc1nc(N)n2nc(-c3ccc(Cl)cc3)cc2n1 | - | . | - | - | -
COc1cc(OC)c(N(C)S(=O)(=O)c2cccc(C(=O)OCC(=O)c3c[nH]c4ccccc34)c2)cc1Cl | - | 97 | - | - | -
COc1ccc(Cl)cc1C(=O)Nn1c(-c2cccs2)nc2ccccc2c1=O | - | 61 | - | - | -
Cc1noc(C)c1S(=O)(=O)Nc1ccc(C(=O)N2CCCCC2)cc1 | - | - | - | . | -
COc1ccccc1N1CCN(C(=O)CSc2ncccc2-c2nc3ccccc3[nH]2)CC1 | - | 50 | - | . | -
CCn1c(SCc2nc3ccccc3s2)nnc1-c1ccccc1 | - | 65 | - | . | -
COC(=O)C1=C(C(=O)OC)C(c2cc(Br)ccc2O)c2sc(=O)[nH]c2S1 (stereo unspecified) | - | 65 | - | - | -
O=[N+]([O-])c1cccnc1N1CCN(c2ccc(F)cc2)CC1 | - | - | - | - | -
N#Cc1nc(-c2cccs2)oc1NCC1CCCO1 (stereo unspecified) | - | - | - | - | -
Cc1ccc(S(=O)(=O)N(CC(=O)N2CCC(C)CC2)c2ccccc2)cc1 | - | - | - | - | -
CCCCn1cnc2sc3c(c2c1=N)CCCC3 | - | - | - | - | -
COc1ccc(-c2csc3nc(-c4ccccc4OC)oc(=O)c23)cc1 | - | - | - | - | -
CC(=O)Nc1ccc(S(=O)(=O)NCC2CCC(C(=O)NC(C)c3ccc4c(c3)OCCO4)CC2)cc1 (stereo unspecified) | - | - | - | - | -
O=S(=O)(Nc1cccc(-c2cn3cccnc3n2)c1)c1ccc(F)cc1 | - | 71.1 | - | - | -
Cc1[nH]c2ccccc2c1CN1CCc2ccccc2C1 | - | 100 | - | . | -
N#Cc1c(Cl)c(Cl)c2nnc(-c3ccc(Br)cc3)n2c1Cl | - | - | - | . | -
Nc1nc(SCC(=O)Nc2ccccc2)nc2nc3c(cc12)CCCC3 | - | 66 | - | - | -
O=C(c1ccc(COc2c(F)c(F)cc(F)c2F)o1)N1CCN(c2ccc(Cl)cc2)CC1 | - | - | - | - | -
OCCC1CN(Cc2ccccc2OC2CCCC2)CCN1Cc1ccsc1 (stereo unspecified) | - | 61 | - | - | -
O=C1C2C3C=CC(CO)(O3)C2C(=O)N1c1ccccc1-c1ccccc1 (stereo unspecified) | - | - | - | - | 31
CCOC(=O)c1c(NC(=O)Cn2cc([N+](=O)[O-])cn2)sc2c1CCC2 | - | - | - | . | -
CCOC(=O)C(C)(C)C(=O)C(C)(C)C(O)c1ccccn1 (stereo unspecified) | - | - | - | - | -
CC(=O)c1ccc(N2CCN(C(=O)c3cc4c(=O)n(C)c5ccccc5c4n3C)CC2)cc1 | . | . | . | - | .
CCN1C(=O)C2(SC(NC(C)=O)=NN2C(C)=O)c2cc(C)cc(C)c21 (stereo unspecified) | - | 70.5 | - | - | -
COc1ccc(C(=O)C2CCCN(C(=O)c3cc(C(C)C)no3)C2)cc1F (stereo unspecified) | - | - | - | - | -
SMILES | MDM2 E3 inh | Lmaj promast | S1P4 agonist | S1P3 antagonist | S1P4 antag
COC(=O)c1[nH]c2ccccc2c1NC(=O)C(C)N1CC(C)OC(C)C1 (stereo unspecified) | - | . | - | - | -
CCCCCCCCSc1nnc(CSc2nc3nc(C)cc(C)n3n2)o1 | - | 67.3 | - | . | -
O=C(Nc1ccccc1)NC1CCN(Cc2ccccc2)CC1 | - | - | - | - | -
CC1CC(C)CN(C(=O)C(NS(=O)(=O)c2ccc(Br)s2)c2ccccc2)C1 (stereo unspecified) | - | 81 | - | - | -
Cc1nnc(SC(C)C(=O)Nc2ccc(Cl)cn2)n1Cc1ccccc1 (stereo unspecified) | - | - | - | - | -
NS(=O)(=O)c1ccc(CNC(=O)C2(c3ccc(Cl)cc3)CC2)cc1 | - | 85 | - | - | -
COc1ccc(CCNC(=O)CSc2nnc(Cc3cccn3C)n2C)cc1OC | - | - | - | - | -
Cn1nc(NC(=O)CC(C)(C)CC(=O)O)c2ccccc21 | - | . | - | - | -
COc1ccc(-c2csc(/C(C#N)=C\c3ccc(O)c([N+](=O)[O-])c3)n2)cc1OC | - | . | - | - | -
O=C(NC(=S)Nc1ccc(N2CCCCC2)cc1)c1ccc2c(c1)OCCO2 | - | 64 | - | - | -
CC(C)Cc1nnc(NC(=O)CCC(=O)NC2CCCc3ccccc32)s1 (stereo unspecified) | - | 96 | - | - | -
CCOc1cccc2cc(C(=O)N3CCc4ccccc43)c(=O)oc12 | - | - | - | - | -
